pIC50: −log10 of the molar value.
How the values were obtained:
[1] = system: Human betaherpesvirus 5; test: Inhibition of human cytomegalovirus (HCMV) in plaque reduction assay; assay type: functional, organism-based
Method in brief: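 HCMV Towne strain (plaque-purified P0) plaque reduction in HFF monolayers in MEM(E) with 10% FBS. Inoculum held about 50 PFU, with compound dissolved in the overlay medium. IC50 came from linear regression of percent inhibition against log concentration, with ganciclovir or acyclovir positive controls in every set; two to five experiments.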

[2] = system: Neoplastic cell line; test: Cytotoxic activity against KB cells.; assay type: cell-based; conditions: Homo sapiens
Method in brief: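 KB cells (human oral epidermoid carcinoma) grown in MEM(H) with 5% FBS. Compound effect on incorporation of radiolabelled precursors into DNA, RNA and protein was measured. IC50s came from linear regression of percent inhibition against log concentration, and the three IC50s were averaged.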

[3] = system: L1210; test: In vitro inhibition of L1210 cell growth.; assay type: functional, Mus musculus; parameters: concentration or dose not given beside the values
Method in brief: (§1)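 Murine L1210 leukemia cells in static suspension culture in Fischer's medium with compound for 4 days. Growth rate is the ratio of control to treated population doubling time; where the rate changed, the final rate was used. IC50 is the concentration giving 50% of control growth rate; single-concentration value at 100 μM.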

[4] = system: L1210; test: In vitro inhibition of L1210 cell growth to half of the control rate; assay type: functional, cell-based; conditions: Mus musculus; method in brief: as §1
[5] = Cytotoxic activity against BSC cells; assay type: cell-based; conditions: Cercopithecidae
Method in brief: (§2)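 Cytotoxicity was scored visually in uninfected HFF or BSC-1 monolayers within the plaque-reduction assays. Drug-induced cytopathology was read at 35- and 60-fold magnification on a 0 to 4+ scale on the day plaques were stained and counted.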

[6] = system: Human alphaherpesvirus 1; test: Inhibition of herpes simplex virus (HSV-1) in plaque reduction assay; assay type: functional, organism-based
Method in brief: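 HSV-1 S-148 strain plaque reduction in BSC-1 monkey kidney monolayers, with about 100 PFU inoculum and compound dissolved in the overlay medium. IC50 came from linear regression of percent inhibition against log concentration, with a positive control in each set.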

[7] = Cytotoxic activity against HFF cells.; assay type: cell-based; conditions: Homo sapiens; method in brief: as §2

SMILES: Nc1ncnc2c1c(Br)cn2[C@@H]1O[C@H](CO)[C@@H](O)[C@H]1O
- pIC50 [1]: 5.47
- pIC50 [2]: 5.64
- Activity [3]: 9%
- pIC50 [4]: 5.40

SMILES: CCNc1ncnc2c1c(Cl)cn2COC(CO)CO
- pIC50 [5]: < 4.00
- pIC50 [6]: < 4.00
- pIC50 ([1]; Human betaherpesvirus 5): 4.00
- pIC50 [7]: < 4.00
- Activity [3]: 78%
- pIC50 [4]: < 4.00

SMILES: Cc1cn(COC(CO)CO)c2ncnc(N)c12
- pIC50 [6]: < 4.00
- pIC50 ([1]; Human betaherpesvirus 5): < 4.00
- pIC50 [7]: < 4.00
- Activity [3]: 73%
- pIC50 [4]: < 4.00

SMILES: Nc1ncnc2c1ccn2COC(CO)CO
- pIC50 [5]: < 4.00
- pIC50 [6]: < 4.00
- pIC50 ([1]; Human betaherpesvirus 5): < 4.00
- pIC50 [7]: < 4.00
- Activity [3]: 106%

Reference: ChEMBL document CHEMBL1124846, “Synthesis, antiproliferative, and antiviral activity of certain 4-substituted and 4,5-disubstituted 7-[(1,3-dihydroxy-2-propoxy)methyl]pyrrolo[2,3-d]pyrimidines” (J Med Chem, 1990)
